Screens deposited in PubChem BioAssay by several laboratories.
procasp7 counter: counter-screen for procaspase-3 activators: activators of human procaspase-7; recombinant procaspase-7, Ac-DEVD-pNA absorbance 405 nm; D23A/D198A/D206A triple mutant, cannot self-cleave; scale: DMSO 0, 5 µM enzyme 100; 330,000 tested, 0.093% active; activation, % at 8.5 µM; P55210;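 active means percent activation above the screen-wide mean plus 3 SD, cut at about 25% in these data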
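Test system: Procaspase-7 triple mutant (PC-7 D3A). Also added: Ac-DEVD-pNA substrate, 400 µM as added. Schedule: 1 h enzyme–compound preincubation and 2 h substrate reaction, both 25 °C. Signal: p-Nitroaniline absorbance at 405 nm, read at 0 and 120 min. Control set: low DMSO alone, high DMSO plus 5 µM PC-7.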
MPTP block: blocks calcium-induced mitochondrial swelling | 360,000 tested, 1.4% active | AID 602449 | inhibition, % at 10 µM | isolated mouse mitochondria, Ca2+ swelling absorbance, 30 min;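 active means inhibition of 50% or more, scaled per plate between neutral and stimulator controls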
proCasp3 act: procaspase-3 (human) activation; P42574; recombinant procaspase-3 D3A, Ac-DEVD-pNA absorbance 405 nm; activation, % at 8.5 µM; 330,000 tested, 0.11% active; AID 463141;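 active means activation above the mean of all tested compounds plus 3 SD, cut at about 21% in these data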
Target sequence (P42574 whole entry D9A/D28A/D175A): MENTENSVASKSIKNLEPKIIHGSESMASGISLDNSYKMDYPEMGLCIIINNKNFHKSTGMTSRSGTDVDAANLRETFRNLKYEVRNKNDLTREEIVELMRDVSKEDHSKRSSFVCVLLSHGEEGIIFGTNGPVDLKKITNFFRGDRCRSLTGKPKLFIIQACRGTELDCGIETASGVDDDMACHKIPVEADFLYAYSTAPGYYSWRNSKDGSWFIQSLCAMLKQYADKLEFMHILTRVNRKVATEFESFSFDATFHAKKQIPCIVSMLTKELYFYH
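Technique: 405 nm absorbance of p-nitroaniline, reads at 0 and 120 min; Test system: Procaspase-3 D3A mutant; Incubation: 1 h enzyme-compound preincubation, then 2 h substrate reaction, 25 °C; Repeats: singlicate, each compound tested once; Benchmarks: low control DMSO wells, high control DMSO plus 5 µM PC-3 D3A.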
GRIN3A LBD mod: modulates the human NR3A ligand-binding domain; NR3A LBD differential scanning fluorimetry, Tm shift; 0% = protein alone, 100% = glycine-bound protein; Tm shift relative to glycine control, % at 25 µM; 340,000 tested, 2.5% active;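 active means melting temperature shift of at least 10% of the positive control shift, at one fixed dose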
aDG glyco act: alpha-DG glycosylation activation; Pro5-aDG cells, alpha-DG glycosylation AlphaScreen (IIH6); 0% Pro5, 100% B10-LARGE cell signal; activation, % at 10 µM; 360,000 tested, 0.22% active; AID 624168;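 active means activation of at least 8% versus controls, or a plate z-score of at least 8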;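 further: Pro5 are CHO cells carrying HIG-tagged alpha-DG that lacks glycosylation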
A number is an active result; i = inactive; nt = not tested or not shown. In the library only some 3.7% were active in any assay of this set; here they are far more common.

SMILES	procasp7 counter	MPTP block	proCasp3 act	GRIN3A LBD mod	aDG glyco act
O=C(Nc1ccc(Nc2ccccc2)cc1)c1ccc(Cl)cc1	i	i	i	32	i
COC(=O)C1=C(C)N(CCc2ccccc2)C(=O)/C1=C\c1ccco1	i	i	i	19	i
S=C(Nc1cccnc1)NC1CCCCCCC1	i	i	i	i	i
O=C1/C(=C/c2ccc(Br)cc2)Oc2cc(O)ccc21	i	i	i	15.9	i
CN(C)c1ccc(Nc2ncnc3ccc(Br)cc23)cc1	i	i	i	i	i
Cc1cccc(S(=O)(=O)N(CC(=O)Nc2ccccc2C)Cc2ccco2)c1	i	i	i	11	i
Cc1cccc(NC(=O)c2ccccc2O)c1C	i	i	i	i	i
O=C(NCC(F)(F)F)C1C(=O)Nc2ccccc2C(=O)N1Cc1ccccc1 (stereo unspecified)	nt	i	nt	nt	i
Cc1ccc(-c2c(C(=O)NCc3ccc(F)cc3)oc(=O)c3ccccc23)cc1	i	i	i	14	i
CCOc1ccc(/C=N/NC(=O)c2ccccc2C)cc1CN1CC2CC(C1)c1cccc(=O)n1C2 (stereo unspecified)	i	i	i	i	i
CC(C)O/C(=N/S(=O)(=O)c1ccc(Cl)cc1)c1ccccc1	nt	i	nt	i	i
Cc1cccc(NS(=O)(=O)c2ccc(NC(=O)CN(c3cc([N+](=O)[O-])ccc3C)S(C)(=O)=O)cc2)c1	i	i	i	22.0	i
COc1ccc(S(=O)(=O)Nc2ccc(CC#N)cc2)cc1	i	i	i	i	i
COc1cc(NC(=O)c2ccccc2Cl)c(OC)cc1NC(=O)CN1CCCCC1	i	i	i	i	i
CCCCOCCCNC(=O)C[C@@H]1C[C@@]2(C(=O)OCC)CCC=C2N(Cc2ccccc2)C1=O	nt	i	nt	nt	i
O=C(NCc1ccco1)c1ccc2nc([C@@H]3O[C@H](CO)[C@H](O)[C@H](O)[C@H]3O)[nH]c2c1	nt	i	nt	nt	i
CS(=O)(=O)c1ccc2nc(NC(=O)c3cccc(NS(=O)(=O)c4ccc(F)c(F)c4)c3)sc2c1	i	i	i	26	i
COC(=O)c1ccc(NC(=O)NC2CCCCC2)cc1	i	i	i	i	i
COc1cc(SC)ccc1C(=O)NCCOc1ccc(C)c(C)c1	i	i	i	16.4	i
COc1cc(NS(=O)(=O)c2ccc(NC(=S)NC(=O)COc3ccccc3OC)cc2)nc(OC)n1	i	i	i	i	i
O=[N+]([O-])c1ccc(N/N=C/c2c[nH]c3ccccc23)cc1	i	i	i	30	i
C=C(C)CNC(=S)NNC(=O)CCn1c2ccc(Cl)cc2c2cc(Cl)ccc21	i	i	i	27	i
O=C(CCN1CCCCCC1)Nc1ccc(F)c(F)c1	i	i	i	673	i
NS(=O)(=O)c1ccc(NC(=O)COC(=O)c2cn(-c3ccccc3)nc2-c2ccc(F)cc2)cc1	i	i	i	16	i
CCCCOc1ccc(-c2cc(C(=O)NNC(=S)NCC)c3ccccc3n2)cc1	i	i	i	17	i
SMILES	procasp7 counter	MPTP block	proCasp3 act	GRIN3A LBD mod	aDG glyco act
Cc1cccc(NS(=O)(=O)c2ccc3[nH]c(=O)cc(C(=O)OC(C)C(=O)Nc4ccc([N+](=O)[O-])cc4)c3c2)c1 (stereo unspecified)	i	i	i	11	i
CC(CCc1ccccc1)NCc1ccncc1 (stereo unspecified)	i	i	i	i	i
Nc1ccc(CCCC(=O)NCc2cccnc2)cc1	nt	i	nt	nt	i
COc1ccc(CNC(=O)COc2cc3c(c4oc(=O)cc(C)c24)CCC(C)(C)O3)c(OC)c1	nt	i	nt	nt	i
COc1ccc(-c2ccc(N)cn2)cn1	i	i	i	i	i
COc1ccc(S(=O)(=O)N(C)C[C@H]2Oc3c(NC(=O)Nc4ccccc4)cccc3C(=O)N([C@H](C)CO)C[C@@H]2C)cc1	nt	i	nt	i	i
COc1cccc(NC(=S)NC(C)c2ccc(OC)c(OC)c2)c1 (stereo unspecified)	i	i	i	i	i
Cc1ccc(NC(=O)CS(=O)CC(=O)Nc2cnc3ccccc3c2)cc1Cl (stereo unspecified)	i	i	i	32.3	i
Cc1cccc(OCC(=O)Nc2ccc3c(c2)OCO3)c1C	i	i	i	23	i
